# This is a sample that favours compounds with a hit; in the whole collection about 4.3% have one here.
# AHR act: activates the human aryl hydrocarbon receptor | activation, % at 5 µM | P35869 | AHR-responsive luciferase reporter cells, luminescence | 2.5% of 320,000 active | AID 2796; in the data active means activation above about 47%;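 further: 0% = vehicle wells and 100% = reference agonist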
# CR mimetic SO: yeast age-related superoxide inhibition as caloric restriction mimetic; superoxide response (% of plate mean), % at 10 µM; S. cerevisiae aged cells, superoxide DHE fluorescence; hits give low values; 0.18% of 330,000 active;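 active means superoxide response under a set limit, about three screen SD below normal, cut at about 65% in these data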;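 further: yeast aged for seven days with compound at 30 °C before DHE staining; 100% = average MFI of all compound-treated wells on the plate with controls excluded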
# SR-BI DiI-HDL act: SR-BI HDL lipid transfer activation; CHO ldlA[mSR-BI] cells, DiI-HDL uptake fluorescence, 3 h; 100 = double the neutral-control signal; 0.096% of 320,000 active; activation, % at 12.5 µM;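 active means mean replicate activation of at least 60% and every replicate at or above 60%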;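 further: 0% = median plate neutral-control signal and 100% = twice that signal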
#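 system = CHO ldlA[mSR-BI] cells, LDL receptor-null, SR-BI overexpressing | medium = Ham's F12 with 0.5% BSA, HEPES 25 mM, pH 7.4 | probe or stimulus = DiI-HDL 10 µg/mL | compound dosing = single-point compound dose | incubation = compound exposure 3 h, 37 °C | technique = DiI fluorescence, bottom read | read-out = cell-associated DiI fluorescence as measure of HDL uptake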
# SR-BI DiI inh: blocks mouse SR-BI lipid uptake from DiI-HDL; ldlA[mSR-BI] CHO cells, DiI-HDL uptake fluorescence, 3 h; inhibition, % at 12.5 µM; 0.96% of 320,000 active; AID 488896;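 active means mean replicate inhibition of at least 70% and a set share of replicates each scoring 70 or more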;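 further: 0% = median of neutral control wells and 100% = median of positive control wells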
# Target sequence (Q61009 whole entry, looked up): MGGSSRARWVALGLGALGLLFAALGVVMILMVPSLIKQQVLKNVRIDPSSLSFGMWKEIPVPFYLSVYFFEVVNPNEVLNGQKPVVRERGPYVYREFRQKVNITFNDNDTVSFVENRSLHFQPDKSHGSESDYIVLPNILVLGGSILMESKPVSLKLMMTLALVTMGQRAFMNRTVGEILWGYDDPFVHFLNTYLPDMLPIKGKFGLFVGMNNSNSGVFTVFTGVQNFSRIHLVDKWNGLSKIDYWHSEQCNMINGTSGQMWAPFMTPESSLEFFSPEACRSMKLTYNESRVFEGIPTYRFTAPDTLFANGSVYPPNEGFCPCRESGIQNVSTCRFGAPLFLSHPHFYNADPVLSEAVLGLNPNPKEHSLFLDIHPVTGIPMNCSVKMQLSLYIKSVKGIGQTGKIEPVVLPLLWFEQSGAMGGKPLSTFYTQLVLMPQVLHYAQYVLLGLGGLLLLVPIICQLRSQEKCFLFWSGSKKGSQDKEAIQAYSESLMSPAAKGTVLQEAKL
# SMARCA2 activ: increases SMARCA2 function in MMTV reporter cells | 1% of 370,000 active | activation, % at 9.1 µM | MG213 cells, MMTV-luciferase reporter, dexamethasone, overnight; in the data active means activation above about 7.8%;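 further: 0% = vehicle wells and 100% = reference activator wells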
# Hep lipid drop: hepatic lipid droplet formation modulation | 0.4% of 240,000 active | inhibition, % at 6.5 µM | AML12 mouse hepatocytes, oleate lipid droplets, BODIPY imaging;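 active means lipid droplet intensity inhibited by at least 50%, with more than 500 cells counted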
#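 Material – mouse AML12 hepatocyte cell line, fixed after treatment · Compound dosing – one dose, 6.5 µM compound · Times – compound with oleate, overnight · Measured by – Image-based BODIPY and DAPI two-channel analysis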
# SMARCA2 act conf: confirmation of SMARCA2 (BRM) function activators; 30% of 3,500 active; AID 652260; activation, % at 9.1 µM; MG213 cells, MMTV-luciferase with dexamethasone, luminescence, overnight; MG213 cells expressing E1A, Rb sequestered; DMSO wells 0%, reference activator 100%; shares compounds with SMARCA2 activ;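 active means activation above its plate's cutoff, the mean activation of tested wells plus 3 SD, cut at about 7.9% in these data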
# VP16 Luc act: counter-screen for SMARCA2 activators: GAL4-VP16 luciferase reporter activation; activation, % at 9.1 µM; HEK293 GAL4-VP16 pG5luc reporter, luciferase luminescence; scaled: DMSO wells 0%, SAHA wells 100%; 41% of 3,500 active; shares compounds with SMARCA2 activ;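 active means activation above the solvent-only control well mean plus 3 SD, averaged across control plates, cut at about 5.2% in these data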
# Active calls of the source: *; x = not tested or not shown.
SMILES,AHR act,CR mimetic SO,SR-BI DiI-HDL act,SR-BI DiI inh,SMARCA2 activ,Hep lipid drop,SMARCA2 act conf,VP16 Luc act
Cc1cc(C)cc(NS(=O)(=O)c2c(C(=O)N3CCOCC3)c(C)n(C)c2C)c1,1,98,-13,13,10*,-17,0,0
OCCNCc1ccc(-c2ccccc2)cc1,6,111,5,-5,8.2*,4,1,0
C[C@H](O)[C@@H]1CN2CCc3c([nH]c4cccc(-c5ccccc5)c34)[C@@H]2C[C@@H]1N(C)C(=O)Nc1ccccc1,x,x,x,x,-1,x,x,x
COc1ccc(C(=O)Nc2ccc3c(c2)OCCO3)c(OC)c1,x,x,x,x,14*,x,7,14*
CCC(=O)N1CCN(c2ccc(NC(=O)c3ccc([N+](=O)[O-])o3)cc2)CC1,x,x,4,-4,1,4,x,x
CC(C)C(=O)Nc1ccc2nn(-c3ccccc3)nc2c1,-4,78,x,x,9.4*,2,6,20*
Oc1ccccc1-c1nnc(COc2ccccc2)o1,1,90,-1,1,0,x,x,x
Cc1ccc(S(=O)(=O)/N=C(/NNC(=O)c2cccc(Cl)c2)c2ccccc2)cc1,27,106,9,-9,5,-11,x,x
COc1ccc(-c2ccc3c(n2)CCCN3S(=O)(=O)c2ccc(OC)cc2)cc1,x,x,x,x,-11,x,x,x
CN(CC(=O)Nc1ccccc1Cl)C(=O)COC(=O)c1nc(Cl)c(Cl)c(Cl)c1Cl,16,95,12,-12,22*,3,8.2*,1
O=C1NC2c3c(Cl)sc(Cl)c3C(=O)C2O1 (stereo unspecified),x,x,5,-5,15*,x,9.0*,1
COC(=O)Cc1nnn2c1[C@H](C)[C@@H](OC)c1cccc(Cl)c1-2,x,x,x,x,-6,x,x,x
O=C1NC2c3c(I)sc(I)c3C(=O)C2O1 (stereo unspecified),x,x,7,-7,8.7*,x,-4,0
O=C(Nc1cccc2cccnc12)c1ccc2c(c1)OCCO2,23,105,-4,4,3,-4,x,x
CC(C)(C)C(=O)c1c(N)[nH]c(C(=O)c2ccccc2)c1-c1ccc([N+](=O)[O-])cc1,x,x,x,x,-1,x,x,x
O=c1c(Br)c(N2CCCCC2)cnn1-c1ccccc1,1,97,-6,6,8.7*,10,9.8*,9.0*
CCOC(=O)c1cnc(-c2ccccc2O)nc1Cl,3,118,13,-13,8.1*,-2,4,4
C=C1C(=O)OC2C1CCC(C)C1C=CC(=O)C12C (stereo unspecified),x,x,17,-17,21*,x,21*,4
Cn1cccc1/C=N/NC(=O)c1cccnc1,6,98,19,-19,8.3*,-2,1,1
COc1nc(C)ccc1-c1noc(-c2cccnc2)n1,23,101,6,-6,11*,-1,4,7.1*
O=c1c2ccccc2[nH]n1[C@@H](Cc1ccccc1)Cn1cc(-c2ccc(-c3ccccc3)cc2)nn1,x,x,x,x,0,x,x,x
COc1ccc(S[C@]2(C(=O)N3CCOCC3)CC(=O)N(c3ccccc3)[C@@H]2c2ccc(OC)cc2)cc1,x,x,x,x,-5,x,x,x
N#Cc1c(N)nc2c(c1N)CC(CCl)O2 (stereo unspecified),0,103,33,-33,9.7*,8,-6,0
CCCn1c(C)cc(C(=O)Cn2nnc3ccccc3c2=O)c1C,20,101,-24,24,9.1*,-5,10*,7.3*
C/C(=N\NC(=S)NCc1ccccc1)c1cccs1,12,86,-12,12,8.1*,-19,2,1
SMILES,AHR act,CR mimetic SO,SR-BI DiI-HDL act,SR-BI DiI inh,SMARCA2 activ,Hep lipid drop,SMARCA2 act conf,VP16 Luc act
C[C@H](O)[C@@H]1CN2CCc3c([nH]c4c(-c5ccccc5)cccc34)[C@@H]2C[C@@H]1N(C)C(=S)Nc1ccc(C#N)cc1,x,x,x,x,-4,x,x,x
CCOc1ccc(NC(=O)C(c2ccccn2)N(C(=O)CCl)c2ccc(OCC)cc2)cc1 (stereo unspecified),22,115,26,-26,x,-3,x,x
COc1ccc(N2CCN(C(c3ccccc3)c3nnnn3C(C)(C)C)CC2)cc1 (stereo unspecified),x,x,x,x,-2,x,x,x
O=C(O)c1ccccc1N/N=C\c1ccnc2ccccc12,65*,106,1,-1,8.0*,x,3,3
Cc1cccc(-c2cc3nc(C)cc(=O)n3[nH]2)c1,x,x,x,x,9.2*,x,5,6.7*
O=Nc1c2cc(-c3ccccc3)[nH]nc-2c2ccccc12,x,x,20,-20,8.5*,-3,9.8*,5.5*
O=C(Nc1sc2c(c1C(=O)NCc1ccco1)CCCC2)c1ccc2c(c1)OCO2,3,92,-82,82*,8.9*,-2,4,8.3*
COCc1[nH]nc2c1C(c1cccc(C(F)(F)F)c1)N(c1ccc(OC)cc1)C2=O (stereo unspecified),x,x,x,x,5,x,x,x
COCc1cc(N2CCNC[C@@H]2C)ccc1N1CCN(Cc2ccccc2)[C@H](C)C1,x,x,x,x,2,x,x,x
C[C@@H](CO)N(Cc1cn(Cc2ccccc2)nn1)S(=O)(=O)c1ccccc1Br,x,x,x,x,-5,x,x,x
CN1CCCCC(NC(=O)c2ccc(F)cc2)C1=O (stereo unspecified),x,x,x,x,1,x,x,x
CCCCS(=O)(=O)N1CCCc2nc(-c3ccc(F)cc3)ccc21,x,x,x,x,-2,x,x,x
CCOC(=O)[C@@]12CN(C(=O)OC(C)(C)C)CC=C1N(Cc1ccc(OC)cc1)C(=O)[C@H]2CC(=O)N1CCSCC1,x,x,x,x,-4,x,x,x
c1ccc(CNn2nnc3ccccc32)cc1,x,x,x,x,12*,x,10.0*,11*
COc1cc2ccccc2cc1C(=O)Nc1ccc(N2CCN(C)CC2)cc1,33,116,-12,12,19*,-2,9.7*,8.8*
COc1ccc(S[C@]2(C(=O)N3CCOCC3)CC(=O)N(C(=O)C3CC3)[C@@H]2c2ccc(OC)cc2)cc1,x,x,x,x,-3,x,x,x
O=C(NCCN1CCC(n2c(=O)[nH]c3cc(Cl)ccc32)CC1)c1ccc(F)cc1,x,x,x,x,1,x,x,x
COCC1CCN(C(=O)C2CCC(=O)N(Cc3ccc(Cl)cc3)C2)CC1 (stereo unspecified),13,93,14,-14,8.3*,12,-1,0
Cc1ccc(F)cc1NC(=O)CCC(=O)c1cccs1,4,87,-6,6,-1,-1,x,x
CCCN1CCS(=O)(=O)N(Cc2cn(Cc3ccc(F)cc3)nn2)C(C(=O)OC)C1 (stereo unspecified),x,x,x,x,0,x,x,x
CCCn1c2ccccc2c2nnc(SCCN3CCOCC3)nc21,8,98,1,-1,-1,-1,x,x

# Source: PubChem
